Screening data: PubChem, Sanford-Burnham Center for Chemical Genomics
Compounds with a hit are over-represented: about 1.5% of the library has one in this group of screens.
FLuc act counter: FLuc activators, initial screening, artefact control for FLuc-dependent activation tests, biochemical, ATPlite luminescence. Luciferin 4-monooxygenase (Photinus pyralis), P08659. activation factor at 10 µM. 200,000 tested, under 10 active. ATPlite luciferase biochemical, 10 min; 0 = ATP-free wells, 1 = DMSO control. AID 1027, 2008;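 active = luciferase activation factor, scaled between plate controls, of at least 2 with compound at 10 µM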
Target sequence (P08659 whole entry, looked up): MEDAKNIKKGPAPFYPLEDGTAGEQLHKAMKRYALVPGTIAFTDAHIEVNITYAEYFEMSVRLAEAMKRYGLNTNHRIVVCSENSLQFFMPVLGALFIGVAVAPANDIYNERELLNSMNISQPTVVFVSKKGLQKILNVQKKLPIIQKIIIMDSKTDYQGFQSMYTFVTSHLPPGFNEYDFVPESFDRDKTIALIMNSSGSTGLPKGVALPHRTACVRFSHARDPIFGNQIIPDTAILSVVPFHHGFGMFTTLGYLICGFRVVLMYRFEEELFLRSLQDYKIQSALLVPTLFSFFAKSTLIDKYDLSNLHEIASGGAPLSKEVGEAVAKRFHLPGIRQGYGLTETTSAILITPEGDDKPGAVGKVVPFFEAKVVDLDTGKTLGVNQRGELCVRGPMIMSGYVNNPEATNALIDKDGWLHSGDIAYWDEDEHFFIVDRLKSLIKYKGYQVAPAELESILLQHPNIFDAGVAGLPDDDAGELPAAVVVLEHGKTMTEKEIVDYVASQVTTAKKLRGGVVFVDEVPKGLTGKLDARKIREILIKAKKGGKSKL
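Material: Luciferase/luciferin reagent mix; Doses: test compounds dosed from 2 mM stocks in 100% DMSO; Schedule: 10 min incubation after luciferase reagent addition, room temperature; Measured by: luminescence from luciferase reaction; Read-out: luminescence gain marking luciferase activators.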
PPC-1+TRAIL kill: compounds killing PPC-1 cancer cells with TRAIL present, primary screen, TRAIL potentiator project, ATPLite luminescence, uHTS. PPC-1 cells + TRAIL, ATPLite viability luminescence. cell killing (% activity), % at 4 µM or 5 µM. 220,000 compounds, 0.41% hits;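 active = cell killing above 50% in the first pass at 4 µM, then a duplicate retest at 5 µM averaging 50% or more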;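 also: plate controls were cells with TRAIL plus DMSO for no effect and medium-only wells lacking cells for full effect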
C8 TRAIL sens: viability loss with TRAIL in NB7+C8 cells, primary screen, TRAIL sensitizer project, cell-based, ATPlite luminescence | 360,000 compounds, 1% hits | AID 624354, 2012 | inhibition (viability loss, TRAIL sensitization), % at 10 µM;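 active = compounds causing at least 50% loss of cell viability in the single-dose screen, relative to plate controls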
FLuc inhib CS: firefly luciferase enzyme inhibitors, primary screen, artefact control for luciferase-based inhibitor screens, biochemical, luminescence, ATPLite. 200,000 compounds, 1.5% hits. AID 1006, 2008. Luciferin 4-monooxygenase (Photinus pyralis), P08659. inhibition, % at 10 µM. 10 min;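 active = inhibition above about 50% when tested at 10 µM, limit read from the data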
Starred values were filed as active, the others as inactive; . = no result given.

SMILES	FLuc act counter	PPC-1+TRAIL kill	C8 TRAIL sens	FLuc inhib CS
Cc1nc(NC(=S)NC(=O)c2cccs2)ccc1Br	0.4	20.8	27.0	58.4*
Cc1nc2ccccc2c(=O)n1/N=C/c1c(O)ccc2ccccc12	1	33.9	7.8	-4.6
COC(=O)N/N=C/c1cc(C)n(-c2ccc(Br)cc2)c1C	.	7.2	3.1	.
CCOc1ccc(-c2nc(-c3ccccc3C)no2)cc1	0.5	38.7	.	54.4*
O=C(NCCc1ccccc1)c1ccc([N+](=O)[O-])cc1	0.3	11.9	39.5	66.0*
Oc1ccccc1C1NN=C(c2ccccc2)S1 (centres undefined)	.	.	70.3*	.
Cc1cccc(NC(=S)NC(=O)c2cccs2)n1	0.6	21.4	35.5	44.7
O=C(Nc1nnc(SCC(=O)N2CCCc3ccccc32)s1)c1ccc2ccccc2c1	0.1	64.3*	82.9*	92.5*
CCOc1ccc(NC(=O)c2nn(C)cc2Br)cc1	0.3	41.0	46.0	70.3*
O=C(N/N=C/c1cc(Cl)ccc1O)c1ccccc1Br	1	20.5	52.5*	-2.4
CC(=O)Nc1ccc2c(c1)Cc1c-2cc(Cl)c(NC(C)=O)c1Cl	.	.	-4.4	.
Cc1nn(C2CCS(=O)(=O)C2)c(Cl)c1/C=C/C(=O)OCC(=O)c1cc(C)n(-c2ccc(F)cc2)c1C (centres undefined)	1	30.2	25.8	-2.8
COc1ccccc1NC1=C(N2CCCCC2)C(=O)c2ccccc2C1=O	1	71.7*	50.0	-0.2
COC(=O)c1ccccc1NC(=O)c1cccc(COc2ccccc2Cl)c1	1.1	20.5	-16.9	-9.9
O=C(c1cccc(OCc2ccccc2)c1)N1CCOCC1	1	3.8	-6.7	-0.1
Cc1ccc(NC(=O)c2ccc3ccccc3n2)nc1	0.3	40.5	28.4	73.1*
CCOC(=O)COc1ccc2c(=O)c(-c3ccccc3)coc2c1	.	13.1	-5.6	.
Cc1ccccc1C(=O)Nc1nnc(SCC(=O)NCc2ccco2)s1	.	.	58.8*	.
Oc1ccc(-c2cn3c(n2)SCC3)cc1	0.9	-3.3	-4.3	5.6
Cc1ccc2c(c1)OC(=O)CC2c1ccccc1 (centres undefined)	1	-14.1	-7.7	-4.6
Cc1nn(-c2ccccc2)c(C)c1/C=N/Nc1nc2ccccc2[nH]1	0.2	29.1	43.3	79.9*
O=C(Nc1ncc2c(n1)CC(c1ccco1)CC2=O)c1ccccc1 (centres undefined)	1.1	58.0*	0.3	-9.5
O=C(Nc1cnn(C23CC4CC(CC(C4)C2)C3)c1)c1cnn2c(C(F)(F)F)cc(-c3ccco3)nc12	1.1	4.9	64.2*	-7.5
O=C(/C=C\c1ccccc1)Nc1nccs1	0.5	37.3	31.2	53.0*
O=C(CCS(=O)(=O)c1ccccc1)Nc1cccc(-c2nc3ccccc3s2)c1	0.7	22.3	54.4*	27.3
SMILES	FLuc act counter	PPC-1+TRAIL kill	C8 TRAIL sens	FLuc inhib CS
O=C(N/N=C/c1cccc(OC(=O)c2ccco2)c1)c1ccc(F)cc1	0.4	44.3	70.9*	63.2*
CN1CCN(C2=C(NS(=O)(=O)c3ccccc3)C(=O)c3ccccc3C2=O)CC1	.	.	50.6*	.
CCOC(=O)c1ccc(N2C(=O)[C@@H](c3ccccc3)[C@H]2c2ccccc2)cc1	.	.	22.4	.
CCOc1cc(NC(=O)CCl)c(OCC)cc1NC(=O)CCl	.	15.7	90.7*	.
CCc1ccc2nc(SCC(=O)N(CC)CC)c(C#N)cc2c1	1	4.8	-20.1	-3.2
Nc1ncnc(Sc2ccc(Cl)cc2)c1[N+](=O)[O-]	1.1	12.0	15.0	-5.6
O=C(/C=C/Nc1ccccc1C(=O)O)c1cccs1	0.4	8.7	-3.1	64.7*
Cc1nc(SCC(=O)O)c(C#N)c(C)c1CC(=O)c1ccccc1	1	11.7	31.7	1.3
Cc1nc(C(F)(F)F)ccc1C(=O)NCC(O)c1ccccc1 (centres undefined)	.	.	6.3	.
CC(=O)c1ccc(OCC(=O)OCC(=O)Nc2sccc2C(N)=O)cc1	.	.	-19.0	.
Cn1c(-c2ccc(Br)o2)nc2cc(Br)ccc21	0.4	28.8	36.1	63.7*
CCCC(CCC(=O)Nc1ccc(S(N)(=O)=O)cc1)C(=O)O (centres undefined)	1.1	-2.9	-2.5	-9.9
Cc1cc(C(=O)COC(=O)c2ccc(O)cc2)c(C)n1CC1CCCO1 (centres undefined)	0.5	21.5	28.1	52.6*
CCn1c2ccccc2c2cc(NC(=O)c3cc(OC)cc(OC)c3)ccc21	1.1	2.2	-18.5	-7.6
O=C(N/N=C/c1ccc(F)cc1)c1ccccc1	0.2	37.3	31.9	75.4*
O=C(CNC(=O)c1cccs1)NCC(=O)OCc1ccc(Cl)cc1	1	4.5	-6.2	-3.6
Cc1cccc(Cn2nnc3c2C(=O)c2ccccc2C3=O)c1	1.1	33.4	51.0*	-7.6
Oc1ccc(/C=N/N2CCN(C3c4ccccc4-c4ccccc43)CC2)cc1O	.	-13.0	58.3*	.
COC(=O)[C@@]12C[C@@H](CC(=O)N3CCSCC3)C(=O)N(CCc3ccc(OC)c(OC)c3)C1=CCC(C)(C)C2	.	.	-17.3	.
Cc1c(C(=O)N(C)C)c2ccc(Cl)cc2n1O	1	11.7	-3.0	-0.3
O=C(O/N=C1\CCCc2ccccc21)c1cccs1	0.1	0.1	-5.2	91.4*
O=c1c2ccccc2nc(N/N=C/c2ccc(O)cc2)n1O	0.1	1.8	61.8*	93.8*
CSc1cccc(NC(=O)/C=C/c2ccccc2)c1	0.6	24.6	25.9	42.2
COc1ccc(C(=O)O/N=C(\N)c2ccccc2)cc1	.	.	84.9*	.
O=C(Nc1ccc(N2CCOCC2)cc1)c1cnccn1	.	.	78.4*	.
SMILES	FLuc act counter	PPC-1+TRAIL kill	C8 TRAIL sens	FLuc inhib CS
Oc1c(CN2CCOCC2)cc(COCc2ccccc2)c2cccnc12	1.1	55.3*	53.0*	-5.3
CCOC(=O)N1CCN(C(=O)CCCn2c(=S)[nH]c3ccccc3c2=O)CC1	1	15.9	8.4	1.2
N#CCC(=O)N/N=C/c1cn(Cc2cccc3ccccc23)c2ccccc12	.	6.9	20.1	.
O=C1/C(=C/c2ccc(O)cc2)CCc2ccc([N+](=O)[O-])cc21	1.1	17.4	24.1	-5.8
COc1ccc(Cn2c(SCc3ccc(C)cc3)nc3cc(OC)c(OC)cc3c2=N)cc1Cl	1	25.3	93.3*	-0.6
O=C(CCN1C(=O)/C(=C/c2ccc(F)cc2)SC1=S)NCCc1cnc[nH]1	.	.	18.8	.
Cc1ccc(-n2nc3c(N4CCC(C(=O)NCc5ccccc5C)CC4)nnc(C)c3c2C)cc1	.	.	2.3	.
O=C(Nc1ccc(OCC(F)(F)C(F)F)c(C(F)(F)F)c1)c1ccccc1	.	.	34.5	.
COc1cccc(C(=O)Nc2nc3c(s2)CN(C)CC3)c1	0.4	23.2	22.7	56.1*
NS(=O)(=O)c1ccc(CCNC(=O)c2cc(-c3ccc(Br)cc3)nc3ccccc23)cc1	1	26.9	4.9	3.6
CN(C)c1ccc(/C=N/Nc2nncc3ccccc23)cc1	.	.	65.8*	.
Cc1nc(C)c(-c2csc(Nc3ccc(N)cc3)n2)s1	.	.	16.7	.
O=C(COc1ccc(Br)cc1)NCc1cn2ccccc2n1	.	-9.0	18.8	.
